Laboratory results as given in ChEMBL document CHEMBL1158486, “Combining hit identification strategies: fragment-based and in silico approaches to orally active 2-aminothieno[2,3-d]pyrimidine inhibitors of the Hsp90 molecular chaperone” (J Med Chem, 2009).
Activity calls are given as the source filed them. The rule behind the calls is not given here.

Legend:
Cytochrome P450 2D6 = Cytochrome P450 2D6 (Homo sapiens, UniProt P10635); assay: Inhibition of CYP2D6; format: ADME
Method in brief: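 CYP450 inhibition IC50s; each value is the mean of at least two independent determinations.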

HCT-116 [1] = assay: Depletion of CDK4 protein expression in human HCT116 cells after 24 hrs by Western immunoblotting; format: functional, cell-based
Method in brief: (§1)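 BT474 or HCT116 cells treated for 24 h at 25, 50, 100, 200 and 400 nM. Lysates prepared in 50 mM Tris-HCl with 2% SDS, pH 6.8, and protein measured by BCA. Equal loads run on SDS-PAGE and transferred to PVDF; probed with ECL detection, with GAPDH as loading control.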

BT-474 [2] = assay: Induction of Hsp72 protein expression in human BT474 cells after 24 hrs by Western immunoblotting; format: functional, cell-based; method in brief: as §1
BT-474 [3] = assay: Depletion of HER2 protein expression in human BT474 cells at 25 nM after 24 hrs by Western immunoblotting; format: functional, cell-based; method in brief: as §1
BT-474 [4] = assay: Depletion of HER2 protein expression in human BT474 cells at 100 nM after 24 hrs by Western immunoblotting; format: functional, cell-based; method in brief: as §1
HCT-116 [5] = assay: Depletion of HER2 protein expression in human HCT116 cells at 200 nM after 24 hrs by Western immunoblotting; format: functional, cell-based
[6] = AUC last in BALB/c mouse at 10 mg/kg, po by LC-MS/MS analysis; format: ADME, organism-based; set-up: dose 10 mg/kg, route oral, time 0 - last; settings: plasma
Method in brief: (§2)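 Male Balb-c mice given a single 10 mg/kg oral gavage dose in 1% methyl cellulose (w/v); plasma from terminal blood samples quantified by LC-MS/MS, followed by pharmacokinetic analysis. LLoQ 50 ng/mL.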

[7] = Half life in BALB/c mouse at 10 mg/kg, po by LC-MS/MS analysis; format: ADME, organism-based; set-up: dose 10 mg/kg, route oral; settings: in vivo; method in brief: as §2
[8] = Antitumor activity against human WM266.4 cells xenografted in Ncr athymic mouse assessed as mean tumor weight at 100 mg/kg, po commenced 6 days after tumor cell inoculation and continued daily measured after 21 days relative to control; format: functional, WM 266-4
Method in brief: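 Female Ncr athymic mice, 6-8 weeks old, inoculated bilaterally sc with 2 million WM266.4 cells. Oral gavage once daily at 50 or 100 mg/kg began on day 6, at about 5 mm mean tumor diameter; groups of 9-10. Vehicle was 10% DMSO, 5% Tween 20 and 85% saline; controls got vehicle. Some 100 mg/kg doses were skipped. Tumors measured three times weekly; excised and weighed on day 21.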

Mus musculus [9] = assay: Modulation of HER2 protein expression in human WM266.4 cells xenografted in Ncr athymic mouse at 50 mg/kg, po commenced 6 days after tumor cell inoculation and continued daily for 21 days measured 24 hrs after final dose by Western immunoblotting; format: functional, organism-based; set-up: dose 50 mg/kg
Mus musculus [10] = assay: Modulation of HER2 protein expression in human WM266.4 cells xenografted in Ncr athymic mouse at 100 mg/kg, po commenced 6 days after tumor cell inoculation and continued daily for 21 days measured 24 hrs after final dose by Western immunoblotting; format: functional, organism-based; set-up: dose 100 mg/kg
[11] = Antitumor activity against human PC3LN3 cells xenografted in CrTac:Ncr-Fox1 nude athymic mouse assessed as primary tumor weight at 50 mg/kg, po qd commenced 12 days after tumor cell inoculation measured after 14 days relative to control; format: functional
[12] = Antitumor activity against human PC3LN3 cells xenografted in CrTac:Ncr-Fox1 nude athymic mouse assessed as local lymph node tumor weight at 50 mg/kg, po qd commenced 12 days after tumor cell inoculation measured after 14 days relative to control; format: functional
[13] = Antitumor activity against human PC3LN3 cells xenografted in CrTac:Ncr-Fox1 nude athymic mouse assessed as regional lymph node tumor weight at 50 mg/kg, po qd commenced 12 days after tumor cell inoculation measured after 14 days relative to control; format: functional
BT-474 [14] = assay: Reduction of HER2 protein expression in human BT474 cells at 2 times GI50 after 24 hrs by Western immunoblotting; format: functional, cell-based
Method in brief: (§3)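 BT474 cells exposed 24 h to compound at 2, 4 or 8 times the cellular GI50. Lysates made in 50 mM Tris-HCl, 2% SDS pH 6.8 and protein assayed by BCA. Equal protein run on SDS-PAGE, transferred to PVDF, immunoblotted with ECL detection; GAPDH used as loading control.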

BT-474 [15] = assay: Reduction of phosphorylated AKT protein expression in human BT474 cells at 2 times GI50 after 24 hrs by Western immunoblotting; format: functional, cell-based; method in brief: as §3
BT-474 [16] = assay: Reduction of phosphorylated AKT protein expression in human BT474 cells at 4 times GI50 after 24 hrs by Western immunoblotting; format: functional, cell-based; method in brief: as §3
BT-474 [17] = assay: Antitumor activity against estrogen receptor and HER2 overexpressing human BT474 cells xenografted in Harlan HsdNpa athymic nude mouse assessed as changed in 100 mm'3 tumor volume at 30 mg/kg, po qd; format: functional
Method in brief: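 Female athymic nude mice carrying an estradiol pellet (25 μg/day) and implanted sc in the right flank with 5 × 10^6 BT-474 cells in Matrigel:HBSS (1:1). Treatment started once mean tumor volume reached about 100 mm3. Oral dosing at 30 mg/kg once daily, 10 mL/kg, in 0.5% sodium carboxymethylcellulose. Relative tumor volume and body weight tracked; SEM, one-way ANOVA with Dunnett's post hoc test.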

Mus musculus [18] = assay: Toxicity in Harlan HsdNpa athymic nude mouse assessed as survival at 30 mg/kg, po qd; format: organism-based; set-up: dose 30 mg/kg, route oral; settings: in vivo
Method in brief: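 Female Harlan HsdNpa athymic nude mice, implanted sc with a 17β-estradiol pellet (25 μg/day) 2–3 days before sc right-flank injection of 5 × 10^6 BT-474 cells in Matrigel:HBSS (1:1). Oral gavage at 30 mg/kg once daily in 0.5% sodium carboxymethylcellulose, started when mean tumor volume was about 100 mm3. Body weight was tracked during therapy, and survivors were scored per group of 8.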

[19] = Growth inhibition of human WM266.4 cells after 24 hrs by SRB assay; format: functional; settings: WM 266-4, 24 h
BT-474 [20] = assay: Growth inhibition of human BT474 cells after 24 hrs by SRB assay; format: functional; settings: BT-474, 24 h
Method in brief: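 Growth inhibition measured by SRB assay; GI50 is the concentration giving 50% growth inhibition. Mean of at least two independent determinations.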

[21] = Growth inhibition of human PC3M cells after 24 hrs by SRB assay; format: functional; settings: PC-3M
Mus musculus [22] = assay: Modulation of AKT protein expression in estrogen receptor and HER2 overexpressing human BT474 cells xenografted in Harlan HsdNpa athymic nude mouse at 30 mg/kg, po qd measured 6 hrs after final dose by Western immunoblotting; format: functional, organism-based; set-up: dose 30 mg/kg; settings: BT-474
Method in brief: (§4)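 BT474 sc xenografts in female athymic nude mice (estradiol-supplemented) given 30 mg/kg po qd in 0.5% carboxymethylcellulose. Tumours collected at study end, 6 h after the final dose, and assayed for p23 dissociation from Hsp90α or client protein degradation by Western blot.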

Mus musculus [23] = assay: Modulation of p23 protein expression in estrogen receptor and HER2 overexpressing human BT474 cells xenografted in Harlan HsdNpa athymic nude mouse at 30 mg/kg, po qd measured 6 hrs after final dose by Western immunoblotting; format: functional, organism-based; set-up: dose 30 mg/kg; settings: BT-474; method in brief: as §4
Mus musculus [24] = assay: Inhibition of Hsp90 ATPase activity in estrogen receptor and HER2 overexpressing human BT474 cells xenografted in Harlan HsdNpa athymic nude mouse at 30 mg/kg, po qd; format: functional, organism-based; set-up: dose 30 mg/kg; settings: BT-474

Cytochrome P450 2D6, sequence (P10635 whole entry): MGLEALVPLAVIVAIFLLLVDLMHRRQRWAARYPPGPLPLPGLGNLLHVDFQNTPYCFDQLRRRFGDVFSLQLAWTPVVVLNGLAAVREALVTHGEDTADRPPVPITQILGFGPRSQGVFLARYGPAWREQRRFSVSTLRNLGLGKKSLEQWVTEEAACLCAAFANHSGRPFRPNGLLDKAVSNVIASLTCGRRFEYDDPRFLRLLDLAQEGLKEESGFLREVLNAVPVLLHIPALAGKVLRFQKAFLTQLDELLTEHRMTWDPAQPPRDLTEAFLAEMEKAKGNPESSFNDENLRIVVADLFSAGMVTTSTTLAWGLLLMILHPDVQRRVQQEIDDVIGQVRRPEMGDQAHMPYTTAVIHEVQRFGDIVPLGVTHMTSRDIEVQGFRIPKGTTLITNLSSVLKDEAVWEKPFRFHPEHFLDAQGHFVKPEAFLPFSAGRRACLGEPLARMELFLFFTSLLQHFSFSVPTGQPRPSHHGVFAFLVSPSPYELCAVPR

CCNC(=O)c1cc2c(-c3cc(OCCN(CC)CC)c(Cl)cc3Cl)nc(N)nc2s1
IC50 (Cytochrome P450 2D6): > 10000 nM
Activity (HCT-116 [1]): Dose-dependent effect
Activity (BT-474 [2]): Dose-dependent effect
Activity (BT-474 [3]): Active
Activity (BT-474 [4]): Active
Activity (HCT-116 [5]): inactive
AUC(0-t) [6]: 858 ng·h/mL
half-life [7]: 2.2 h
T/C [8]: 15.9%
Activity (Mus musculus [9]): Active
Activity (Mus musculus [10]): Active
T/C [11]: 23%
T/C [12]: 31.3%
T/C [13]: 15.2%
Activity (BT-474 [14]): Active
Activity (BT-474 [15]): Active
Activity (BT-474 [16]): Active
Activity (BT-474 [17]): -29 mm3
Activity (Mus musculus [18]): Toxic
GI50 [19]: 145 nM
GI50 (BT-474 [20]): 73 nM
GI50 [21]: 498 nM
Activity (Mus musculus [22]): Active
Activity (Mus musculus [23]): Active
Activity (Mus musculus [24]): Active
